Data as given in ChEMBL document CHEMBL1127343, “"Glycylcyclines". 3. 9-Aminodoxycyclinecarboxamides” (1994).
Values after ≈ are worked out from the molar mass of the structure shown. Values belong to the compound of their own block, whether it stands above or below them.

Experiments:
Assay type in all cases: functional
[1] = tested on: Staphylococcus aureus; experiment: In vitro antibacterial activity was measured on gram positive bacteria Staphylococcus aureus UBMS 90-1 tet-M (ribosomal protection) cell lines
Method in brief: (§1)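 MIC by agar dilution on Mueller-Hinton II agar; inoculum (1–5) × 10^5 CFU/mL; antibiotic range 32–0.004 μg/mL; plates incubated 18 h at 35 °C in forced-air incubator. MIC taken as lowest concentration inhibiting growth. Tetracycline, minocycline and doxycycline run as standards in each assay.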

[2] = tested on: Staphylococcus aureus; experiment: In vitro antibacterial activity was measured on gram positive bacteria Staphylococcus aureus UBMS 90-3 sensitive cell lines; method in brief: as §1
[3] = tested on: Escherichia coli; experiment: In vitro antibacterial activity was measured on gram negative bacteria Escherichia coli UBMS 90-4 tet-M (ribosomal protection) cell lines
Method in brief: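 Agar dilution MIC on Mueller-Hinton II agar. Inoculum (1–5) × 10^5 CFU/mL, drug range 32–0.004 μg/mL. Plates incubated 18 h at 35 °C in a forced-air incubator. MIC is the lowest concentration that inhibits growth. The strain panel covered tetracycline-sensitive and -resistant strains. Tetracycline, minocycline and doxycycline were run as standards in each assay.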

[4] = tested on: Staphylococcus aureus; experiment: In vitro antibacterial activity was measured on gram positive bacteria Staphylococcus aureus smith cell lines; method in brief: as §1
[5] = tested on: Escherichia coli; experiment: In vitro antibacterial activity was measured on gram negative bacteria Escherichia coli UBMS 88-1 tet-B(efflux resistance) cell lines
[6] = tested on: Escherichia coli; experiment: In vitro antibacterial activity was measured on gram negative bacteria Escherichia coli UBMS 90-5 sensitive cell lines; method in brief: as §1
[7] = tested on: Staphylococcus aureus; experiment: In vitro antibacterial activity was measured on gram positive bacteria Staphylococcus aureus UBMS 88-7 tet-k(efflux resistance) cell lines
[8] = tested on: Escherichia coli; experiment: In vitro antibacterial activity was measured on gram negative bacteria Escherichia coli J3272 tet-C(efflux resistance) cell lines
[9] = tested on: Escherichia coli; experiment: In vitro antibacterial activity was measured on gram negative bacteria Escherichia coli PRP-1 tet-a(efflux resistance) cell lines

Structure (SMILES): CC(C)C(=O)Nc1ccc2c(c1O)C(=O)C1=C(O)[C@]3(O)C(O)=C(C(N)=O)C(=O)[C@@H](N(C)C)C3[C@@H](O)C1[C@H]2C (stereo partly specified)
MIC [1]: > 32 µg/mL | MIC [2]: 0.5 µg/mL (≈ 0.944 µM) | MIC [3]: > 32 µg/mL | MIC [4]: 1 µg/mL (≈ 1.89 µM) | MIC [5]: 16 µg/mL (≈ 30.2 µM) | MIC [6]: > 32 µg/mL

Structure (SMILES): CC(C)C[C@H](NC(=O)[C@@H](N)CC(C)C)C(=O)Nc1ccc2c(c1O)C(=O)C1=C(O)[C@]3(O)C(O)=C(C(N)=O)C(=O)[C@@H](N(C)C)C3[C@@H](O)C1[C@H]2C (stereo partly specified)
MIC [1]: 4 µg/mL (≈ 5.83 µM) | MIC [2]: 4 µg/mL (≈ 5.83 µM) | MIC [3]: > 32 µg/mL | MIC [4]: 8 µg/mL (≈ 11.7 µM) | MIC [7]: 32 µg/mL (≈ 46.7 µM) | MIC [6]: > 32 µg/mL

MIC [1]: 4 µg/mL (≈ 8.74 µM) | MIC [2]: 0.06 µg/mL (≈ 0.131 µM) | MIC [3]: > 32 µg/mL | MIC [4]: 0.12 µg/mL (≈ 0.262 µM) | MIC [6]: 1 µg/mL (≈ 2.19 µM)
Structure (SMILES): CN(C)c1ccc(O)c2c1CC1C[C@H]3[C@H](N(C)C)C(=O)C(C(N)=O)=C(O)[C@@]3(O)C(=O)C1=C2O (stereo partly specified)

Structure (SMILES): C[C@H](N)C(=O)Nc1ccc2c(c1O)C(=O)C1=C(O)[C@]3(O)C(O)=C(C(N)=O)C(=O)[C@@H](N(C)C)C3[C@@H](O)C1[C@H]2C (stereo partly specified)
MIC [1]: 8 µg/mL (≈ 15.1 µM) | MIC [2]: 2 µg/mL (≈ 3.77 µM) | MIC [3]: 8 µg/mL (≈ 15.1 µM) | MIC [4]: 2 µg/mL (≈ 3.77 µM) | MIC [8]: > 32 µg/mL | MIC [7]: > 32 µg/mL | MIC [5]: 16 µg/mL (≈ 30.2 µM) | MIC [9]: > 32 µg/mL | MIC [6]: 8 µg/mL (≈ 15.1 µM)

Structure (SMILES): C[C@H]1c2ccc(NC(=O)[C@@H](N)CCCCN)c(O)c2C(=O)C2=C(O)[C@]3(O)C(O)=C(C(N)=O)C(=O)[C@@H](N(C)C)C3[C@@H](O)C21 (stereo partly specified)
MIC [1]: > 32 µg/mL | MIC [2]: > 32 µg/mL | MIC [3]: > 32 µg/mL | MIC [4]: > 32 µg/mL | MIC [7]: 16 µg/mL (≈ 27.2 µM) | MIC [6]: > 32 µg/mL

Structure (SMILES): C[C@H]1c2ccc(NC(=O)[C@@H](N)CCC(=O)O)c(O)c2C(=O)C2=C(O)[C@]3(O)C(O)=C(C(N)=O)C(=O)[C@@H](N(C)C)C3[C@@H](O)C21 (stereo partly specified)
MIC [1]: > 32 µg/mL | MIC [2]: 32 µg/mL (≈ 54.4 µM) | MIC [3]: > 32 µg/mL | MIC [4]: > 32 µg/mL | MIC [6]: > 32 µg/mL

Structure (SMILES): C[C@H]1c2ccc(NC(=O)[C@H](Cc3ccccc3)N(C)C)c(O)c2C(=O)C2=C(O)[C@]3(O)C(O)=C(C(N)=O)C(=O)[C@@H](N(C)C)C3[C@@H](O)C21 (stereo partly specified)
MIC [1]: 2 µg/mL (≈ 3.15 µM) | MIC [2]: 1 µg/mL (≈ 1.58 µM) | MIC [3]: 16 µg/mL (≈ 25.2 µM) | MIC [4]: 4 µg/mL (≈ 6.3 µM) | MIC [6]: 32 µg/mL (≈ 50.4 µM)

Structure (SMILES): CC(C)C[C@@H](N)C(=O)Nc1ccc2c(c1O)C(=O)C1=C(O)[C@]3(O)C(O)=C(C(N)=O)C(=O)[C@@H](N(C)C)C3[C@@H](O)C1[C@H]2C (stereo partly specified)
MIC [1]: > 32 µg/mL | MIC [2]: 2 µg/mL (≈ 3.49 µM) | MIC [3]: 4 µg/mL (≈ 6.99 µM) | MIC [4]: 2 µg/mL (≈ 3.49 µM) | MIC [8]: 16 µg/mL (≈ 27.9 µM) | MIC [7]: 16 µg/mL (≈ 27.9 µM) | MIC [6]: 8 µg/mL (≈ 14 µM)

Structure (SMILES): CC(=O)Nc1ccc2c(c1O)C(=O)C1=C(O)[C@]3(O)C(O)=C(C(N)=O)C(=O)[C@@H](N(C)C)C3[C@@H](O)C1[C@H]2C (stereo partly specified)
MIC [1]: > 32 µg/mL | MIC [2]: 0.25 µg cm··-2 | MIC [3]: 32 µg/mL (≈ 63.8 µM) | MIC [4]: 0.5 µg/mL (≈ 0.997 µM) | MIC [6]: 8 µg/mL (≈ 16 µM)

Structure (SMILES): C[C@H]1c2ccc(NC(=O)[C@@H](N)Cc3c[nH]c4ccccc34)c(O)c2C(=O)C2=C(O)[C@]3(O)C(O)=C(C(N)=O)C(=O)[C@@H](N(C)C)C3[C@@H](O)C21 (stereo partly specified)
MIC [1]: 4 µg/mL (≈ 6.2 µM) | MIC [2]: 2 µg/mL (≈ 3.1 µM) | MIC [3]: 4 µg/mL (≈ 6.2 µM) | MIC [4]: 1 µg/mL (≈ 1.55 µM) | MIC [8]: 32 µg/mL (≈ 49.6 µM) | MIC [7]: 16 µg/mL (≈ 24.8 µM) | MIC [9]: 16 µg/mL (≈ 24.8 µM) | MIC [6]: 8 µg/mL (≈ 12.4 µM)

Structure (SMILES): C[C@H]1c2ccc(NC(=O)[C@@H](N)CCC(N)=O)c(O)c2C(=O)C2=C(O)[C@]3(O)C(O)=C(C(N)=O)C(=O)[C@@H](N(C)C)C3[C@@H](O)C21 (stereo partly specified)
MIC [1]: > 32 µg/mL | MIC [2]: 1 µg/mL (≈ 1.7 µM) | MIC [3]: > 32 µg/mL | MIC [4]: 4 µg/mL (≈ 6.81 µM) | MIC [7]: 32 µg/mL (≈ 54.5 µM) | MIC [6]: 16 µg/mL (≈ 27.2 µM)

Structure (SMILES): C[C@H]1c2ccc(NC(=O)[C@@H](N)Cc3ccc(O)cc3)c(O)c2C(=O)C2=C(O)[C@]3(O)C(O)=C(C(N)=O)C(=O)[C@@H](N(C)C)C3[C@@H](O)C21 (stereo partly specified)
MIC [1]: 4 µg/mL (≈ 6.42 µM) | MIC [2]: 0.5 µg/mL (≈ 0.803 µM) | MIC [3]: 8 µg/mL (≈ 12.8 µM) | MIC [4]: 1 µg/mL (≈ 1.61 µM) | MIC [8]: 16 µg/mL (≈ 25.7 µM) | MIC [7]: 32 µg/mL (≈ 51.4 µM) | MIC [5]: 16 µg/mL (≈ 25.7 µM) | MIC [9]: 32 µg/mL (≈ 51.4 µM) | MIC [6]: 8 µg/mL (≈ 12.8 µM)

Structure (SMILES): CN(C)CC(=O)Nc1cc(N(C)C)c2c(c1O)C(=O)C1=C(O)[C@]3(O)C(O)=C(C(N)=O)C(=O)[C@@H](N(C)C)[C@@H]3CC1C2 (stereo partly specified)
MIC [1]: 0.5 µg/mL (≈ 0.897 µM) | MIC [2]: 0.25 µg/mL (≈ 0.448 µM) | MIC [3]: 0.25 µg/mL (≈ 0.448 µM) | MIC [4]: 0.25 µg/mL (≈ 0.448 µM) | MIC [8]: 2 µg/mL (≈ 3.59 µM) | MIC [7]: 2 µg/mL (≈ 3.59 µM) | MIC [5]: 0.5 µg/mL (≈ 0.897 µM) | MIC [9]: 2 µg/mL (≈ 3.59 µM) | MIC [6]: 0.25 µg/mL (≈ 0.448 µM)

Structure (SMILES): CC(C)C[C@H](NC(=O)CN)C(=O)Nc1ccc2c(c1O)C(=O)C1=C(O)[C@]3(O)C(O)=C(C(N)=O)C(=O)[C@@H](N(C)C)C3[C@@H](O)C1[C@H]2C (stereo partly specified)
MIC [1]: > 32 µg/mL | MIC [2]: > 32 µg/mL | MIC [3]: > 32 µg/mL | MIC [4]: 16 µg/mL (≈ 25.4 µM) | MIC [6]: > 32 µg/mL
